Measurements from ChEMBL document CHEMBL1139970, “3,4-Dihydro-2H-benzo[1,4]oxazine derivatives as 5-HT6 receptor antagonists” (Bioorg Med Chem Lett, 2007).

Tests used:
[1] = target: 5-hydroxytryptamine receptor 6 (Homo sapiens, UniProt P50406); assay: Displacement of [3H]LSD from human recombinant 5HT6 receptor expressed in HEK293 cells; type: cell-based
How it was run: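 Competition binding against [3H]LSD, run at 37 °C on HEK293 cells expressing recombinant human 5-HT6 receptor. Affinity is expressed as pKi, with standard deviation of the pKi estimates 0.05–0.3.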

[2] = target: T1, hERG (KCNH2) (Homo sapiens, UniProt Q12809); assay: Inhibition of hERG current by patch clamp electrophysiology assay; type: toxicity
[3] = target: T1, hERG (KCNH2); assay: Inhibition of hERG current at 1 uM by patch clamp electrophysiology assay; type: toxicity
How it was run: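 Conventional patch-clamp electrophysiology measuring inhibition of hERG outward current at a single test concentration. Baseline set to 0%; mean with SEM from n = 2 cells.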

[4] = Ratio of drug level in brain to plasma in rat at 2 mg/kg, iv after 1 hr; type: ADME, organism-based; design: dose 2 mg/kg, route intravenous
How it was run: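 Rats received a single intravenous 2 mg/kg dose. At 1 h post-dose, drug levels in whole brain homogenate and plasma were quantified by HPLC–MS/MS, and the brain-to-plasma ratio was calculated.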

T1 sequence (Q12809 whole entry): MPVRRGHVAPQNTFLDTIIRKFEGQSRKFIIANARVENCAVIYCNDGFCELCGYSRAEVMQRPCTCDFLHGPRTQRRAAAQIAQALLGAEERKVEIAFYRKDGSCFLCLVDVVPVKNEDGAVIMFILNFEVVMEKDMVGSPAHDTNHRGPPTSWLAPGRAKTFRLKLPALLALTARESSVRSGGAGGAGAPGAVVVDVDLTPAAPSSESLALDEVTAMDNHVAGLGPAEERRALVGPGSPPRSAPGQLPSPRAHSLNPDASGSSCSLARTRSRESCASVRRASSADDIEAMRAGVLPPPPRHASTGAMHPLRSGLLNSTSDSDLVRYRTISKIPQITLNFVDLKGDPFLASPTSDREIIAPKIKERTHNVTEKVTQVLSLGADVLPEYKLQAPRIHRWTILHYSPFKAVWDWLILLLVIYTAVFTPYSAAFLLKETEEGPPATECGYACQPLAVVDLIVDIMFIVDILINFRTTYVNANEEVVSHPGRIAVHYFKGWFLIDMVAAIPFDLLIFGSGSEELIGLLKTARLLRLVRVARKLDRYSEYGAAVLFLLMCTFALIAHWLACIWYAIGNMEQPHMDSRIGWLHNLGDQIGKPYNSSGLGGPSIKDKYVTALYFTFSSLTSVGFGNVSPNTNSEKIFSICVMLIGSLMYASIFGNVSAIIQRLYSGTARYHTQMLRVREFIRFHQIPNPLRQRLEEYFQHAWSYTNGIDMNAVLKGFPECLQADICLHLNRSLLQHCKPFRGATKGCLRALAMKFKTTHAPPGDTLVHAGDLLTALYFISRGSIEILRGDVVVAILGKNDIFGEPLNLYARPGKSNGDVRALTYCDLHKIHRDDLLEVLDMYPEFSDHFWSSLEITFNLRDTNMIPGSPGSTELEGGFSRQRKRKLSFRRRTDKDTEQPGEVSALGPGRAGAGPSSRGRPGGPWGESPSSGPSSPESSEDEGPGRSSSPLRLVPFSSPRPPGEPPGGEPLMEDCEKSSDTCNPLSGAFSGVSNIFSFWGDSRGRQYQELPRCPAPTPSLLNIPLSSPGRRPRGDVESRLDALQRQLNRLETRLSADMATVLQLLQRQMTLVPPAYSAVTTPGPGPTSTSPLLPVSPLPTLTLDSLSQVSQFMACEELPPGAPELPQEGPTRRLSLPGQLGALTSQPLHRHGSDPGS
Chain of 5-hydroxytryptamine receptor 6 (P50406 whole entry): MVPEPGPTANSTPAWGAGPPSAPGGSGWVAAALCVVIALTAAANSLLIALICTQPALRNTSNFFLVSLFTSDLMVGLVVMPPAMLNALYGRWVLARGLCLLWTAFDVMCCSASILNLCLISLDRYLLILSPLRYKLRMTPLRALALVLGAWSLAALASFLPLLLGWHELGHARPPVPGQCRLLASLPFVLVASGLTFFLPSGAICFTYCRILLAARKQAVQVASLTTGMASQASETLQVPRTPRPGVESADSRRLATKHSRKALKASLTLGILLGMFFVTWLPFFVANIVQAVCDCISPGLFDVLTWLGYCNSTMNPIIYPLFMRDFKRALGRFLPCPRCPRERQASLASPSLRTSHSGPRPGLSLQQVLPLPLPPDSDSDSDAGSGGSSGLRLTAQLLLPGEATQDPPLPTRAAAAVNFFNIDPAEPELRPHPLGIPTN

Row | Structure (SMILES) | Ki [1] [nM] | IC20 [2] [nM] | inhibition at 1 µM [3] [%] | Kp at 1 h [4]
1 | O=S(=O)(c1ccccc1)N1CCOc2c(N3CCNCC3)cccc21 | 12.6 |  |  | 
2 | O=S(=O)(c1ccccc1F)N1CCOc2c(N3CCNCC3)cccc21 |  | 2200 | 9.9 | 1.8
3 | O=S(=O)(c1cccc(Cl)c1)N1CCOc2c(N3CCNCC3)cccc21 | 2 |  |  | 1.4
4 | O=S(=O)(c1cccc(F)c1)N1CCOc2c(N3CCNCC3)cccc21 | 10 |  |  | 
5 | CS(=O)(=O)Nc1cccc(S(=O)(=O)N2CCOc3c(N4CCNCC4)cccc32)c1 | 200 |  |  | 
6 | CS(=O)(=O)c1ccccc1S(=O)(=O)N1CCOc2c(N3CCNCC3)cccc21 | 316 |  |  | 
7 | O=S(=O)(c1cccc2cccnc12)N1CCOc2c(N3CCNCC3)cc(Cl)cc21 | 0.631 |  |  | 
8 | Cc1cc(N2CCNCC2)c2c(c1)N(S(=O)(=O)c1ccccc1F)CCO2 | 0.398 |  | 26.5 | 
9 | Cc1cc(N2CCNCC2)c2c(c1)N(S(=O)(=O)c1ccccc1C#N)CCO2 | 2 |  | 14.2 | 
10 | O=S(=O)(c1ccccc1F)N1CCOc2c(N3CCNCC3)cc(F)cc21 | 0.631 |  | 26 | 
11 | O=S(=O)(c1ccccc1F)N1CCOc2c(N3CCNCC3)cc(Cl)cc21 | 0.398 |  | 45.2 | 2.7
12 | COc1cc(N2CCNCC2)c2c(c1)N(S(=O)(=O)c1ccccc1)CCO2 | 0.398 |  | 34 | 0.8
13 | CC(C)(C)c1cc(N2CCNCC2)c2c(c1)N(S(=O)(=O)c1ccccc1F)CCO2 | 7.94 |  |  | 
14 | Nc1ccc(S(=O)(=O)N2CCOc3c(N4CCNCC4)cc(F)cc32)cc1 | 1.26 |  |  | 
15 | CC1(C)CN(S(=O)(=O)c2ccccc2F)c2cccc(N3CCNCC3)c2O1 | 0.316 |  |  | 
16 | Nc1cccc2c1OCCN2S(=O)(=O)c1ccccc1F | 631 |  |  | 
17 | Cc1cc(N2CC(C)NC(C)C2)c2c(c1)N(S(=O)(=O)c1ccc(Cl)cc1)CCO2 (stereo not given) | 39.8 |  |  | 
18 | CC1(C)CN(S(=O)(=O)c2ccccc2)c2cc(F)cc(C3CCNCC3)c2O1 | 3.98 |  |  | 
19 | CN(C)CCNc1cccc2c1OC(C)(C)CN2S(=O)(=O)c1cccc(F)c1 | 126 |  |  | 
20 | Cc1cc(N2CCNCC2)c2c(c1)N(S(=O)(=O)c1ccccc1)CCO2 | 2.51 |  | 23.2 | 1
21 | COc1cc(N2CCNCC2)c2c(c1)N(S(=O)(=O)c1ccccc1F)CCO2 | 0.158 |  |  | 
22 | O=S(=O)(c1ccccc1F)N1CC2(CCC2)Oc2c(N3CCNCC3)cccc21 | 0.631 |  |  | 
23 | O=S(=O)(c1ccccc1)N1CCOc2c(N3CCCNCC3)cc(Cl)cc21 | 3.98 |  |  | 
24 | O=S(=O)(c1ccccc1Cl)N1CCOc2c(N3CCNCC3)cccc21 | 3.16 |  | 28.2 | 1.6
25 | O=S(=O)(c1cccc2ccccc12)N1CCOc2c(N3CCNCC3)cc(Cl)cc21 | 0.794 |  |  | 
26 | CC1(C)CN(S(=O)(=O)c2cccc(F)c2)c2cc(F)cc(C3CCNCC3)c2O1 | 5.01 |  |  | 
